# Data as given in ChEMBL document CHEMBL2396619, “Synthesis and neuroprotective effect of E-3,4-dihydroxy styryl aralkyl ketones derivatives against oxidative stress and inflammation” (Bioorg Med Chem Lett, 2013).
# Activity calls are given as the source filed them. The rule behind the calls is not given here.
# Legend:
# [1] = tested on: Radical scavenging activity; assay: Antioxidant activity assessed as DPPH free radical scavenging activity at 50 uM after 60 mins by spectrophotometry; assay type: functional
# [2] = Cytotoxicity against mouse BV2 cells assessed as cell viability at 50 uM after 24 hrs by MTT assay; assay type: cell-based, BV-2; settings: read-out: Activity
# Procedure, shortened: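 BV2 cells exposed to compounds at up to 50 µM for up to 24 h; viability determined by MTT assay.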
# [3] = tested on: PC-12; assay: Neuroprotective activity in rat PC12 cells assessed as protection against H2O2-induced reduction of cell viability at 10 uM treated 3 hrs before H2O2 addition measured after 5 hrs by MTT assay; assay type: functional, cell-based
# Procedure, shortened: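 PC12 cells pretreated with compound at 10 µM for 3 h, then exposed to 500 µM H2O2 for 5 h. Viability measured by MTT and expressed as OD(treated)/OD(control) ×100%, with untreated cells (no compound, no H2O2) set to 100%. Mean ± SD, n = 3.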
# [4] = tested on: BV-2; assay: Antineuroinflammatory activity in mouse BV2 cells assessed as reduction of LPS-induced nitric oxide production treated 3 hrs before LPS addition measured after 24 hrs by Griess assay; assay type: functional, cell-based
# Procedure, shortened: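 LPS-stimulated BV2 microglia; nitrite in culture supernatant measured by Griess assay: supernatant mixed with an equal amount of Griess reagent, incubated in the dark, absorbance read at 540 nm.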
# [5] = tested on: Radical scavenging activity; assay: Antioxidant activity assessed as DPPH free radical scavenging activity after 60 mins by spectrophotometry; assay type: functional
# [6] = Ratio of caffeic acid phenethyl ester IC50 to compound IC50 for DPPH free radical scavenging activity
# [7] = tested on: BV-2; assay: Ratio of caffeic acid phenethyl ester IC50 to compound IC50 for antineuroinflammatory activity in mouse BV2 cells assessed as reduction of LPS-induced nitric oxide production; assay type: functional
SMILES,inhibition [1],"viability at 24 h, 50 µM [2] [%]",Activity [3],IC50 [4] [µM],IC50 [5] [µM],Ratio IC50 [6],Ratio IC50 [7]
CC(=O)Oc1ccc(/C=C/C(=O)OCCc2ccccc2)cc1OC(C)=O,inactive,,,,,,
CC(=O)Oc1ccc(/C=C/C(=O)CCc2cccc(Cl)c2)cc1OC(C)=O,inactive,> 90,Active,8.3,,,
O=C(/C=C/c1ccc(O)c(O)c1)CCCCc1ccccc1,,> 90,Active,5.9,10.6,,
O=C(/C=C/c1ccc(O)c(O)c1)CCCc1ccccc1,,> 90,Active,6.4,9.2,1.3,
COc1ccc(CCC(=O)/C=C/c2ccc(OC(C)=O)c(OC(C)=O)c2)cc1OC,inactive,> 90,Active,12.6,,,
COc1cc(CCC(=O)/C=C/c2ccc(OC(C)=O)c(OC(C)=O)c2)ccc1O,inactive,> 90,Active,5.5,,,
CC(=O)Oc1ccc(/C=C/C(=O)CCCc2ccccc2)cc1OC(C)=O,inactive,> 90,Active,5.3,,,
COc1cc(CCC(=O)/C=C/c2ccc(O)c(O)c2)ccc1O,,> 90,Active,6.3,12.1,,
COc1ccc(CCC(=O)/C=C/c2ccc(O)c(O)c2)c(OC)c1,,> 90,Active,10.6,14,,
O=C(/C=C/c1ccc(O)c(O)c1)CCc1ccccc1,,> 90,Active,14.1,12.7,,
O=C(/C=C/c1ccc(O)c(O)c1)CCc1cccc(Cl)c1,,> 90,Active,10.3,11.1,,
CC(=O)Oc1ccc(/C=C/C(=O)CCCCc2ccccc2)cc1OC(C)=O,inactive,> 90,Active,4.2,,,1.5
CC(=O)Oc1ccc(/C=C/C(=O)CCc2ccccc2)cc1OC(C)=O,inactive,> 90,Active,12.3,,,
COc1ccc(CCC(=O)/C=C/c2ccc(O)c(O)c2)cc1OC,,> 90,Active,14.5,13.2,,
COc1ccc(CCC(=O)/C=C/c2ccc(OC(C)=O)c(OC(C)=O)c2)c(OC)c1,inactive,> 90,Active,9.3,,,
